Screens (PubChem BioAssay)
An excerpt weighted towards active compounds, which were near 2.3% of everything screened.
TRPC4 act – TRPC4 (mouse) channel activation | B-score at 10 µM | 0.49% of 310,000 active | Q9QUQ5 | HEK293 TRPC4beta/mu-opioid, Fluo4 calcium fluorescence; active compounds read high;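 active = B-score above 5 SD of library B-scores, and initial fluorescence ratio not above library mean plus 5 SD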;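 also: positive B-score marks a calcium rise read as TRPC4 activation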
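Technique: kinetic Fluo4 calcium fluorescence; Test system: TRPC4beta and mu-opioid receptor HEK293 stable cells; Measure: B-scored integrated calcium fluorescence ratio; Benchmarks: low control buffer alone, high control maximal DAMGO; Schedule: 45 min room-temperature Fluo4 loading, 110 s read.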
FID counter – fluorescent intercalator displacement, NS3 helicase counter-screen; 0.17% of 290,000 active; AID 1845; inhibition, % at 7.9 µM; DNA fluorescent intercalator displacement, fluorescence; in the data active = inhibition above about 37%;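 also: 0% = vehicle and 100% = reference compound; higher means more ethidium bromide displaced from hairpin DNA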
TRPC6 inh – blocks the mouse TRPC6 cation channel | B-score at 10 µM | Q61143 | 1.1% of 310,000 active | HEK293-TRPC6, membrane potential dye, ACh-evoked depolarization; active compounds read low;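 active = B-score under library mean minus 3 SD, initial fluorescence not abnormally high, positive integrated signal ratio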;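 also: B-score derived from integrated fluorescence ratio over the kinetic read; more negative B-score means stronger inhibition of depolarization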
TRPC4 inh – blocks the mouse TRPC4 cation channel. HEK293 TRPC4beta/mu-opioid, DAMGO-evoked Fluo4 calcium flux; active compounds read low. B-score at 10 µM. 0.39% of 300,000 active;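 active = B-score over 3 SD under the library average, no early fluorescence shift, positive overall ratio signal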
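Signal: kinetic Fluo4 fluorescence imaging of calcium influx. Material: stable TRPC4beta/mu-opioid receptor HEK293 cells. Probe or stimulus: DAMGO in two steps, submaximal then maximal.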
TRPC4 PAM – allosteric potentiators of mouse TRPC4 channel. Q9QUQ5. HEK293 TRPC4beta/mu-opioid, DAMGO EC20, Fluo-4 Ca2+ flux; active compounds read high. B-score at 10 µM. 0.42% of 310,000 active;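 active = B-score of calcium response area above 5 SD of library B-scores, with initial fluorescence ratio within 5 SD of library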;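 also: B-score of integrated fluorescence ratio over time as area under calcium response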
TRPC6 activator – activators of mouse TRPC6 channel | Q61143 | HEK293-TRPC6 membrane potential dye fluorescence; active compounds read high | B-score at 10 µM | 0.13% of 310,000 active | AID 2550;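 active = B-score of the integrated fluorescence ratio above library mean plus 3 SD, and starting fluorescence ratio within library mean plus 5 SD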;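 also: higher score means more depolarization so channel activation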
TRPC4 spec 2 – mouse TRPC4 off-target activity of TRPC6 inhibitors, second screen | shares compounds with TRPC6 inh | HEK293 TRPC4/MOR, membrane potential dye fluorescence; channel activated by saturating DAMGO dose | inhibition, % at 10 µM | 42% of 920 active;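 active = compounds whose fluorescence signal differed from control wells by over 3 SD, either direction, in both duplicate plates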
TRPC4 spec – tests whether TRPC6 inhibitors also affect mouse TRPC4; shares compounds with TRPC6 inh; HEK293 TRPC4/mu-opioid, membrane potential fluorescence; activity change, negative = inhibition, % at 10 µM; 61% of 920 active; AID 2777;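 active = rise or fall in signal beyond 3 SD of buffer-only wells in both replicate plates, either sign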;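 also: integrated kinetic ratio of fluorescence range over baseline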
HEK293 MPD ctr 2-1 – second counter-screen for TRPC6 inhibitors: parental HEK293 cells. shares compounds with TRPC6 inh. parental HEK293 membrane potential dye fluorescence; maximal acetylcholine challenge after compound addition. signal change vs control, % at 10 µM. 31% of 920 active;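 active = membrane potential signal moving either way by over 3 SD of the maximum-effect control, in both duplicate plates, meaning non-specific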
HEK293 MPD ctr-1 – counter-screen for TRPC6 inhibitors: effect in parental HEK293 cells; membrane potential signal change, % at 10 µM; shares compounds with TRPC6 inh; 60% of 920 active; parental HEK293 membrane potential dye fluorescence;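 active = membrane potential signal shifting up or down by more than 3 SD of buffer-only wells, on both duplicate plates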
HEK293 MPD ctr-2 – checks TRPC6 modulator effects in parental HEK293 cells; shares compounds with TRPC6 inh; membrane potential signal change, % at 10 µM; 51% of 2,400 active; membrane potential dye fluorescence;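 active = membrane potential signal moves up or down beyond 5 SD from buffer-only wells, on both duplicate plates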
HEK293 MPD ctr 2-2 – parental HEK293 nonspecific activity of TRPC6 modulators, second screen. shares compounds with TRPC6 inh. membrane potential dye fluorescence; after compound, maximal acetylcholine stimulation. inhibition, % at 10 µM. 14% of 2,400 active. AID 488926;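 active = membrane potential signal drops by more than 5 SD from the mean control signal, in both duplicate plates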;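 also: plate controls were acetylcholine ECmax control wells for no effect and buffer only wells for full effect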
TRPC4 ctr mod – mouse TRPC4 off-target activity of TRPC6 modulators | shares compounds with TRPC6 inh | HEK293 TRPC4/mu-opioid, membrane potential fluorescence | percent change from control (negative = decrease, positive = increase), % at 10 µM | 69% of 2,400 active | AID 488927;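 active = membrane potential signal moved up or down beyond 5 SD of buffer control wells, in both duplicate plates, actives on both sides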;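 also: plate controls were assay buffer wells for no effect and DAMGO maximal-effect wells for full effect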
TRPC4 ctr inh 2 – second selectivity test of TRPC6 modulators against mouse TRPC4 | shares compounds with TRPC6 inh | HEK293 TRPC4/mu-opioid, membrane potential dye fluorescence; stimulated with maximal-effect DAMGO | inhibition, % at 10 µM | 55% of 2,400 active | AID 488928;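 active = drop in membrane potential signal beyond 5 SD of the control wells in both duplicate plates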;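 also: TRPC4 counter screen for TRPC6 hits run under conditions tuned for TRPC6 not TRPC4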
TRPC6 inh conf – confirmation of mouse TRPC6 inhibitors; shares compounds with TRPC6 inh; HEK293-TRPC6, membrane potential dye, ACh-evoked depolarization; inhibition, % at 10 µM; 43% of 3,300 active; AID 488960;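 active = fluorescence ratio falls more than 5 SD below the full-stimulation control mean, in both duplicate runs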;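 also: integrated fluorescence ratio of peak minus minimum over baseline after agonist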
TRPC6 act conf – mouse TRPC6 activator confirmation; shares compounds with TRPC6 inh; HEK293-TRPC6 membrane potential dye fluorescence, FDSS; activation, % at 10 µM; 11% of 2,800 active; AID 488961;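 active = ratio signal rise beyond 5 SD above unstimulated control wells' mean, seen in both duplicate runs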;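 also: plate controls were buffer EC0 wells for no effect and acetylcholine ECmax response for full effect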
An asterisk follows results filed as active; i = inactive; x = not tested or not shown.

SMILES	TRPC4 act	FID counter	TRPC6 inh	TRPC4 inh	TRPC4 PAM	TRPC6 activator	HEK293 MPD ctr-2	HEK293 MPD ctr 2-2	TRPC4 ctr mod	TRPC4 ctr inh 2	TRPC6 inh conf	TRPC6 act conf	others
CCC(OCC(O)CN1CCCCC1)c1ccccc1 (configuration not stated)	i	6	i	i	i	i	x	x	x	x	x	x
O=S(=O)(NCC(c1ccco1)N1CCc2ccccc2C1)c1ccc(Br)cc1 (configuration not stated)	i	x	i	i	i	i	x	x	x	x	x	x
CCN(CC)CCN1c2ccccc2Sc2ccc3ccccc3c21	i	6	-6*	i	i	i	i	i	i	i	i	i
COc1cc(/C=N/NC(=O)c2cccc(C)c2)ccc1OCC(=O)Nc1ccccc1	i	x	i	i	i	i	x	x	x	x	x	x
O=C(NCCCNC(=O)c1cc(Cl)ccc1Cl)c1ccccn1	i	-16	i	i	i	i	x	x	x	x	x	x
Cc1ccc(C(=O)NNC(=O)c2ccc(NC(=O)C(C)(C)C)cc2)cc1	i	-7	i	i	i	i	x	x	x	x	x	x
CCc1cc2c(-c3ccccc3)cc(=O)oc2c(CN2CCOCC2)c1O	i	-3	-5.1*	i	i	i	i	i	14%*	i	50%*	x
C=CCn1c(=N)n(CC(=O)c2ccc(Cl)cc2)c2ccccc21	i	2	-5.9*	i	i	i	i	i	36%*	93%*	58%*	x
CCOc1ccc(CN2CCNC(=O)C2CC(=O)NCc2ccccn2)cc1 (configuration not stated)	i	-4	i	i	i	i	x	x	x	x	x	x
O=C(Nc1nc2ccccc2n1CCN1CCCC1)c1ccc(Cl)cc1	x	1	x	x	x	x	x	x	x	x	x	x
COc1ccc(CN2CCNC(=O)C2CC(=O)NCC(C)(C)N2CCOCC2)cc1C (configuration not stated)	i	5	i	i	i	i	x	x	x	x	x	x
Nc1nc(N)nc(-c2ccccn2)n1	i	-7	i	i	i	i	x	x	x	x	x	x
CCN1CCN(c2cc(C)c3cc(NC(=O)c4cccc(OC)c4)ccc3n2)CC1	i	15	i	i	i	i	x	x	x	x	x	x
CN(C)c1ccc(C(=O)/C=C/c2cccnc2)cc1	i	-14	i	i	i	i	x	x	x	x	x	x
CCN1C(=O)/C(=C\N2CCCCCC2)SC1=S	i	-5	-7.2*	i	i	i	x	x	x	x	i	i	TRPC4 spec 2=i;TRPC4 spec=i;HEK293 MPD ctr 2-1=i;HEK293 MPD ctr-1=i
COc1cccc(CN(C)C(=O)CNC(=O)c2ccc(-c3ccccc3)cc2)c1OC	i	-41	i	i	i	i	x	x	x	x	x	x
O=C(NC1CCN(Cc2ccccc2)CC1)c1cn(-c2ccccc2)nc1-c1cccnc1	i	x	-5.6*	i	i	i	91%*	i	i	52%*	41%*	i
CCOC(=O)c1c(C)oc2c(CC(=O)c3ccccc3)c(Cl)c(O)c(O)c12	i	-22	-9*	i	i	i	x	x	x	x	i	i	TRPC4 spec 2=i;TRPC4 spec=i;HEK293 MPD ctr 2-1=i;HEK293 MPD ctr-1=i
O=C(Nc1cc(C(F)(F)F)ccc1Cl)c1ccncc1	i	-5	i	i	i	i	x	x	x	x	x	x
O=C1/C(=C\c2ccc(C(F)(F)F)cc2)CSc2sccc21	i	-11	-5*	i	i	i	i	i	8.5%*	i	i	i
CCCC(CCC)C(=O)OC1C[C@H]2CC[C@@H](C1)[N+]2(C)C (some centres not stated)	i	1	-8.7*	i	i	i	x	x	x	x	94%*	i	TRPC4 spec 2=i;TRPC4 spec=i;HEK293 MPD ctr 2-1=-30%*;HEK293 MPD ctr-1=i
CCn1nc(C)c(CN2CCCC(C(=O)c3cccc(OC(C)C)c3)C2)c1C (configuration not stated)	i	14	i	i	i	i	x	x	x	x	x	x
CN(C)CCCNc1cc(-c2ccccc2)nc2cc(-c3cccc(F)c3)nn12	i	40*	-5.1*	i	i	i	i	i	-11%*	50%*	46%*	i
CCN1CCCC1CNC(=O)c1ccc(Sc2ccccc2Cl)c([N+](=O)[O-])c1 (configuration not stated)	i	29	-7.1*	i	i	i	i	i	i	44%*	42%*	i
COC(=O)c1ccc2nc(C)c(C)nc2c1	i	1	i	i	i	i	x	x	x	x	x	x
CCCCS/C(=C(/C#N)C(N)=O)c1cc2c([nH]1)CCCC2	i	-7	-5.7*	i	i	i	i	i	11%*	i	54%*	i
CCN(CC)CCC(=O)Nc1cccc2c1C(=O)c1ccccc1C2=O	i	69*	-6.4*	i	i	i	i	i	-30%*	46%*	52%*	i
